In this series the test system is MS2 coat protein. The series is described as follows: apparent Kd, MS2 coat protein; higher = weaker binding; RNA-MaP array; FMN 200 µM where present. The essentials: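 The apparent Kd comes from binding curves fitted cluster by cluster, filtered, and summarised as a median. Those curves followed SNAP-549-labelled MS2 coat protein from 0.7 or 1.5 nM, doubling to 3 µM, on Illumina sequencing-chip clusters where stalled E. coli RNA polymerase had transcribed the designs, without and then with constant ligand. The buffer was 100 mM Tris-HCl pH 7.5, 80 mM KCl, 4 mM MgCl2, BSA, DTT, yeast tRNA and Tween-20, and green signal was normalised to red-channel RNA signal and control-cluster median Fmax.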

Where [1] appears, read: designed as: OFF switch for flavin mononucleotide, no ligand.
[2] abbreviates: ligand present: flavin mononucleotide, designed as: OFF switch for flavin mononucleotide.
Setting [3] is: designed as: ON switch for flavin mononucleotide, no ligand.
[4] abbreviates: ligand present: flavin mononucleotide, designed as: ON switch for flavin mononucleotide.

What is called apparent Kd is a dissociation constant that holds for the conditions of the assay.

Turning to “AACAGUACAGGAUAUACAUGAGGAUCACCCAUGUGAGAAUUAAGUGGAAAACCACAAAGUAGAAGGGUACUGGA”, the “apparent Kd” value was found to be 29.8 nM under setting [1] and 269 nM under setting [2].
On the same counts, the results for “AGAUGUACCUAGGAUAUCCGUCUUAUUGGACUAGGAGAAGGAGGUACAUGAGGAUCACCCAUGUAUGACUCCUG” are 11.5 nM and 14 nM.
On to “AGGAGGUUAGGAUAUGCUGCUCGUCACUUGCGUGAUGAGUAGCAGAAGGGACAUGAGGAUCACCCAUGUAAAGA”, for which the “apparent Kd” value by setting is: under setting [1], 43.1 nM; under setting [2], 27.7 nM.
As to “UUUAUGGGACAGAAGGGCAUUUACAUGAGGAUCACCCAUGUUCAUCAUUGCAGGAUAUGUAUUACAUGAGGAUCACCUAUGUUC”, the “apparent Kd” value is 170 nM under setting [3] and 82.5 nM under setting [4].
“CCGGGUCGGGAGGAUAUUCGGGCCCAAGGGCUUGGAGAAGGCUCGACAUGAGGAUCACCCAUGUAAGUGUAAGG”: the “apparent Kd” value reads like this: under setting [1], 345 nM; under setting [2], 698 nM.
As to “GUGCCUUGGGAGAAGGUUACAUGCAAAGCAUUUAAAGGAUAUUCAUACCGGAAACGGACAUGAGGAUCACCCAUGUGGCACAAA”, the “apparent Kd” value by setting is: under setting [3], 870 nM; under setting [4], 145 nM.
“UGUCGGAGCAGAGGAUAUUACAUGAGGAUCACCCAUGUAUGAACCAAUAGAUGGAAACAGCAAUGUAAGAAGGCUGCUCCGACA”: the “apparent Kd” value under setting [1] came out at 95.9 nM and the “apparent Kd” value under setting [2] is 346 nM.
Turning to “AUAUGAUAGAUAGGAUAUACAUUGGAUUUAAAAGUAGAAGGAUCAAGUGGGAAAUGAACAUGAGGAUCACCCAUGUAAUAGGAU”, the “apparent Kd” value by setting is: under setting [3], 107 nM; under setting [4], 78.2 nM.
With “GGGUACAUCGGAGGAUAUCAUGUAAAUACAUGAGGAUCACCCAUGUCGAUGGAGACAUCGGAGAUUGAGAAGGCCGAUAUACCG”, the “apparent Kd” value is, setting by setting: under setting [3], 139 nM; under setting [4], 9.34 nM.
On the same counts, the results for “UGGUACUAGGGAGGAUAUGGGAAGAUACAUGAGGAUCACCCAUGUUUAAGAAUGCCGAGAGGCAACAAGAAGGCCCUAGUACCU” are 532 nM and 98.9 nM.
As for “UAAAGUUAAGGAGGAUAUUACAUGAGGAUCACCCAUGUAAUGGGCUCGGUGUAAGAAGGCCUUGAGUCGAAGUUUCGGAUGAGG”, the “apparent Kd” value under setting [1] came out at 9.55 nM and the “apparent Kd” value under setting [2] was found to be 21.4 nM.
As to “GGAGCACAUAUUAACAUGAGGAUCACCCAUGUCAAAAGACAUGAGGAUAUGGAUCCGAAAAGGAUCCAGAAGGCAUGGUGCUCC”, the “apparent Kd” value was 268 nM under setting [3] and 14.3 nM under setting [4].
Regarding “AAAAAGUGAGGAUAUACAUGAGGAUCACCCAUGUGAAAUCGGAAAAAAAACGAAAAAAGUAGAAGGCACAAAAA”, the “apparent Kd” value by setting is: under setting [1], 25.3 nM; under setting [2], 24.5 nM.
For the sequence “AGUUAAUAUCGAGGAUAUCCUCAUCUACAUGAGGAUCACCCAUGUAAGCAUGGAGAAGGCGAUAUUAACAGCAUGUUACAUGCA”, the “apparent Kd” value is, setting by setting: under setting [3], 112 nM; under setting [4], 10.5 nM.
On to “UUGUACAUAGGAUAUAGUUGUUUCUACAUGAGGAUCACCCAUGUUAUUCCUCUCUCCCUUCUAGAAGGAUGUUUUU”, for which the “apparent Kd” value runs as follows: under setting [1], 40.9 nM; under setting [2], 38 nM.
Take “AGUUAAUAUCGAGGAUAUCCUCAUAAACAUGAGGAUCACCCAUGUUAACAUGGAGAAGGCGAUAUUAACAGCAUGUUACAUGCA”: the “apparent Kd” value is, setting by setting: under setting [3], 268 nM; under setting [4], 20.2 nM.
On to “UCGUGAAGGACAGGAUAUGGACAUGAGGAUCACCCAUGUACAUGGGAAUAUAUACUGCAUUUAUACUAGAAGGGUUACAUAAAU”, for which the “apparent Kd” value under setting [1] is 12.8 nM and the “apparent Kd” value under setting [2] was 11.2 nM.
The corresponding values for “UGUCCAUAGCAGAAGGCACAUCCACAAAAUAAAACAUGAGGAUCACCCAUGUGAGGAUAUGCUAUGGACUAAGAGCGAAAGCUC” are 5.44 nM and 21.8 nM.
For the sequence “GCGAUUGCGUAGAAGGUACAAUUUAAUACAUUGUAAGGAUAUACUUACAUGAGGAUCACCCAUGUUAAUGGAAUUUGCAAUCGC”, the “apparent Kd” value runs as follows: under setting [3], 16.7 nM; under setting [4], 10.8 nM.
As for “AUUUAUGGCCAGAAGGACAUGAGGAUCACCCAUGUAGGAUAUGGACGAUUUUACUCGGCGGUUUGUUAAGGAAGCACCGGCGGU”, the “apparent Kd” value under setting [3] turned out to be 7.76 nM and the “apparent Kd” value under setting [4] was found to be 6.08 nM.
As to “UUUCUUGGGCAAGGAUAUCCUGUGCGGUUCCGGCUCGUGUCUGUCACAUGAGGAUCACCCAUGUGGGAGAAGGUGCCUGCAGUC”, the “apparent Kd” value under setting [1] is 6.22 nM and the “apparent Kd” value under setting [2] amounted to 7.07 nM.
Take “CUUUGCGUUAGAGGAUAUAUUGUGUGUUACACAAUAGAAGGCUAAACAAACAUGAGGAUCACCCAUGUUGUCCAUGUCGUCGGC”: the “apparent Kd” value under setting [3] stood at 16.8 nM and the “apparent Kd” value under setting [4] is 21 nM.
In the case of “CCUUAGUAAGGAUAUCAGCUUAUAGAGUUGGUAAUGAGAGCUGAGAAGGUACAUGAGGAUCACCCAUGUUAGUU”, the “apparent Kd” value runs as follows: under setting [1], 21.1 nM; under setting [2], 35.1 nM.

Values taken from the EternaBench riboswitch data.
